According to ChEMBL document CHEMBL1152250, “Novel and orally active 5-(1,3,4-oxadiazol-2-yl)pyrimidine derivatives as selective FLT3 inhibitors” (Bioorg Med Chem Lett, 2008):

Assays:
[1] = biological target: T1, Receptor-type tyrosine-protein kinase FLT3 (Homo sapiens, UniProt P36888); assay: Inhibition of GST-tagged FLT3 by ELISA
T1 sequence (P36888 whole entry): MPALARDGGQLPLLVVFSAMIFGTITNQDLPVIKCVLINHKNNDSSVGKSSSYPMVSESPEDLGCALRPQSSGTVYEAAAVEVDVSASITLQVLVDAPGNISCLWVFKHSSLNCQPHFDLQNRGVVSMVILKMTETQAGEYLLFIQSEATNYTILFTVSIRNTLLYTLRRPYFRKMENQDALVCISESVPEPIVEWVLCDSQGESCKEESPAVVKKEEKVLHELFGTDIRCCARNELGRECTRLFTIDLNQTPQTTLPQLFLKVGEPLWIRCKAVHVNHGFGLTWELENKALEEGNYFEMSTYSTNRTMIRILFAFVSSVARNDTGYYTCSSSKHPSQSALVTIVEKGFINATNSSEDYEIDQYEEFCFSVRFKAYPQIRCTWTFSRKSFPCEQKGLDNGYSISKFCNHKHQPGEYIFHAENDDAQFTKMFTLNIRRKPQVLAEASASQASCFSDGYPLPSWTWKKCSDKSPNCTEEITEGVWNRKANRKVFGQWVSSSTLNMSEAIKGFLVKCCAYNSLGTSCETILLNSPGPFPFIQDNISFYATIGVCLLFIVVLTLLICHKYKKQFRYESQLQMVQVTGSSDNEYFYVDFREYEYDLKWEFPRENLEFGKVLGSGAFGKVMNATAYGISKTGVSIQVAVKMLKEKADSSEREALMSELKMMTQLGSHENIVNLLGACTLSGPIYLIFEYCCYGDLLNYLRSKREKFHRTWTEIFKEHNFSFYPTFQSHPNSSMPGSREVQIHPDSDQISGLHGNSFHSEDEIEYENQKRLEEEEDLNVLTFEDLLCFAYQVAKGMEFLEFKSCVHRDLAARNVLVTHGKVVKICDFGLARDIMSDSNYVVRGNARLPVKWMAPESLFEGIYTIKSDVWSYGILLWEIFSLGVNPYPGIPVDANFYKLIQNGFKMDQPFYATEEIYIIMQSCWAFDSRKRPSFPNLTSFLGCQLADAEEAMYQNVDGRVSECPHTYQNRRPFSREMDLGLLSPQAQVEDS

[2] = test system: MOLM-13; assay: Antiproliferative activity against human MOLM13 cells after 72 hrs by WST-1 assay; assay type: functional; conditions: MOLM-13, 72 h
Summary of the method: (§1)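 Cells kept in RPMI1640 with 10% heat-inactivated FBS, 1% penicillin and 1% streptomycin, seeded in 96-well plates and exposed to test compounds for 72 h. Viability read with WST-1 reagent. GI50 is the mean ± SEM of three experiments.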

[3] = test system: Liver microsomes; assay: Metabolic stability in human liver microsomes assessed as intrinsic clearance; assay type: ADME, Microsome
Summary of the method: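 Pooled human liver microsomes (0.2 mg protein/mL) with test compound at 0.1 or 1 μmol/L, 5 mmol/L NADPH, 100 mmol/L phosphate buffer pH 7.4, 6 mmol/L MgCl2 and 0.1 mmol/L EDTA. Cosolvent was DMSO (0.01 or 0.001 vol%) or methanol (1 vol%). Incubated at 37 °C for a fixed time, n = 1 or 2. Stopped with CH3CN containing internal standard and analysed by LC-MS or LC-MS/MS. Intrinsic clearance calculated from percent remaining.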

[4] = Antiproliferative activity against human HMC1 cells expressing FLT3-delta599 mutant after 72 hrs by WST-1 assay; assay type: functional; conditions: HMC1, 72 h; summary of the method: as §1
[5] = Antiproliferative activity against human HMC1 cells expressing FLT-D835Y mutant after 72 hrs by WST-1 assay; assay type: functional; conditions: HMC1, 72 h; summary of the method: as §1
[6] = Antiproliferative activity against human ML1 cells after 72 hrs by WST-1 assay; assay type: functional; conditions: ML1, 72 h; summary of the method: as §1
[7] = test system: MOLM-13; assay: Antitumor activity against human MOLM13 cells xenografted in SCID mouse assessed as minimal tumor volume ratio at 50 mg/kg, po bid treated for 5 days measured after 7 days relative to control; assay type: functional
Summary of the method: (§2)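 SCID mice bearing subcutaneous MOLM-13 xenografts, 5 per group, dosed orally b.i.d. for 5 days. […] is the mean tumour volume ratio, treated to control. Regression is the mean tumour volume relative to the initial volume on day 0. Mortality and body weight were also recorded.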

[8] = test system: MOLM-13; assay: Antitumor activity against human MOLM13 cells xenografted in SCID mouse assessed as minimal tumor volume ratio at 100 mg/kg, po bid treated for 5 days measured after 7 days relative to control; assay type: functional; summary of the method: as §2
[9] = test system: Mus musculus; assay: Toxicity to human MOLM13 cells xenografted SCID mouse assessed as mortality at 50 mg/kg, po bid after 5 days; assay type: organism-based, MOLM-13; parameters: dose 50 mg/kg, route oral; conditions: in vivo, 120 h
Summary of the method: (§3)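 MOLM-13 cells implanted subcutaneously in SCID mice. Compound given orally twice daily for 5 days at 50, 100 or 200 mg/kg, alongside an untreated control group. Mortality was scored per dose group, together with tumor volume as treated/control ratio and relative to day-0 volume.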

[10] = test system: Mus musculus; assay: Toxicity to human MOLM13 cells xenografted SCID mouse assessed as body weight loss at 200 mg/kg, po bid after 5 days; assay type: organism-based, MOLM-13; parameters: dose 200 mg/kg, route oral; conditions: in vivo, 120 h; summary of the method: as §2
[11] = Metabolic stability in human liver microsomes
[12] = test system: MOLM-13; assay: Antitumor activity against human MOLM13 cells xenografted in SCID mouse assessed as minimal regressive tumor volume ratio at 50 mg/kg, po bid treated for 5 days measured after 7 days relative to control; assay type: functional; summary of the method: as §2
[13] = test system: MOLM-13; assay: Antitumor activity against human MOLM13 cells xenografted in SCID mouse assessed as minimal regressive tumor volume ratio at 100 mg/kg, po bid treated for 5 days measured after 7 days relative to control; assay type: functional; summary of the method: as §2
[14] = test system: Mus musculus; assay: Toxicity to human MOLM13 cells xenografted SCID mouse assessed as mortality at 100 mg/kg, po bid after 5 days; assay type: organism-based, MOLM-13; parameters: dose 100 mg/kg, route oral; conditions: in vivo, 120 h; summary of the method: as §3
[15] = test system: MOLM-13; assay: Antitumor activity against human MOLM13 cells xenografted in po dosed SCID mouse assessed as tumor volume ratio administered bid for 5 days; assay type: functional, organism-based; summary of the method: as §2
[16] = test system: MOLM-13; assay: Antitumor activity against human MOLM13 cells xenografted in po dosed SCID mouse assessed as regression tumor volume ratio administered bid for 5 days; assay type: functional, organism-based; summary of the method: as §2

SMILES	IC50 [1] [µM]	GI50 [2] [µM]	clearance [3] [L/h/kg]	other results
Oc1cccc(Nc2nc(NCCc3ccncc3)ncc2-c2nnc(C3CC3)o2)c1	0.034	0.01	16	
[O-][n+]1ccc(CCNc2ncc(-c3nnc(C4CC4)o3)c(Nc3ccccc3)n2)cc1		3.61	0.2	
CCCNc1nc(NCCc2ccncc2)ncc1-c1nnc(C2CC2)o1	0.0049	0.036	13	GI50 [4]: 0.036 µM; GI50 [5]: 0.052 µM; GI50 [6]: 4.32 µM; T/C [7]: 0.47; T/C [8]: 0.34; Activity [9]: Non-toxic; Activity [10]: Non-toxic; Activity [11]: Unstable
CCNc1nc(NCCc2ccncc2)ncc1-c1nnc(CN2C[C@@H](C)N[C@@H](C)C2)o1		0.094	0.8	GI50 [4]: 0.074 µM; GI50 [5]: 0.048 µM; GI50 [6]: > 10 µM; T/C [7]: 0.2; T/C [8]: 0.014; Ratio [12]: 1.39; Ratio [13]: 0.12; Activity [9]: Non-toxic; Activity [14]: Non-toxic; Activity [15]: Dose-dependent effect; Activity [16]: Dose-dependent effect; Activity [10]: Non-toxic
Nc1ccc(CCNc2ncc(-c3nnc(C4CC4)o3)c(Nc3ccccc3)n2)cc1		0.287	4.1	
c1cc(CCNc2ncc(-c3nnc(CN4CCNCC4)o3)c(NC3CCC3)n2)ccn1		0.05	6.3	
COc1cc(CCNc2ncc(-c3nnc(C4CC4)o3)c(Nc3ccccc3)n2)ccn1		0.999		
CCOc1nc(NCCc2ccncc2)ncc1-c1nnc(C2CC2)o1	0.08	0.263	1.4	
Oc1ccc(Nc2nc(NCCc3ccncc3)ncc2-c2nnc(C3CC3)o2)cc1	0.0048	0.0032		
c1ccc(Nc2nc(NCCc3ccncc3)ncc2-c2nnc(CN3CCNCC3)o2)cc1		0.074	2.3	
CCCOc1nc(NCCc2ccncc2)ncc1-c1nnc(CN2CCN(C)CC2)o1		0.308	0.7	
CCCNc1nc(NCCc2ccncc2)ncc1-c1nnc(CN2C[C@@H](C)N[C@@H](C)C2)o1		0.043	6.9	
CCCNc1nc(NCCc2ccncc2)ncc1-c1nnc(CN(C)C)o1		0.073	11	T/C [7]: 0.45; Activity [9]: Non-toxic
c1ccc(Nc2nc(NCCc3ccncc3)ncc2-c2nnc(C3CC3)o2)cc1	0.047	0.04	19	
CN1CCN(Cc2nnc(-c3cnc(NCCc4ccncc4)nc3NCC3CC3)o2)CC1		0.052	5.2	
CC(C)Nc1nc(NCCc2ccncc2)ncc1-c1nnc(CN2CCNCC2)o1		0.049	1.5	
CCCNc1nc(NCCc2ccncc2)ncc1-c1nnc(CN2CCN(C(C)=O)CC2)o1		0.066	8.2	
Cc1ccc(Nc2nc(NCCc3ccncc3)ncc2-c2nnc(C3CC3)o2)cc1	0.106	0.023	11	
CCCNc1nc(NCCc2ccncc2)ncc1-c1nnc(CO)o1		0.056	2.1	GI50 [4]: 0.076 µM; GI50 [5]: 0.116 µM; GI50 [6]: 5.96 µM
